Common to all, as to format: cell membranes, Membrane
In assay [1] the target is T1, Adrenergic receptor alpha-2 (Rattus norvegicus, UniProt P22086+P19328+P22909).
T1 sequence (P22086 whole entry): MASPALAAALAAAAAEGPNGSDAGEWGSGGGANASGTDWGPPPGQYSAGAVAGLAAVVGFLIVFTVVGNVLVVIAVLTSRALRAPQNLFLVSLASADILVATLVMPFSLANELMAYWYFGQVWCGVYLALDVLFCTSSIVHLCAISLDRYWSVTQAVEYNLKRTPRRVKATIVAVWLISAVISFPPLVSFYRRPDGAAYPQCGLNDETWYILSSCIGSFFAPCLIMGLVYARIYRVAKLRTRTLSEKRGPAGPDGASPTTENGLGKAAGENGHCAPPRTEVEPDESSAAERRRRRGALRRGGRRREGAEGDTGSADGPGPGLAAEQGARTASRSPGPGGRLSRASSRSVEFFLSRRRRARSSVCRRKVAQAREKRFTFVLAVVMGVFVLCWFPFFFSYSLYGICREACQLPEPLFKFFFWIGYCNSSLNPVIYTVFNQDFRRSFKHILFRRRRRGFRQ
T1 sequence (P19328 whole entry): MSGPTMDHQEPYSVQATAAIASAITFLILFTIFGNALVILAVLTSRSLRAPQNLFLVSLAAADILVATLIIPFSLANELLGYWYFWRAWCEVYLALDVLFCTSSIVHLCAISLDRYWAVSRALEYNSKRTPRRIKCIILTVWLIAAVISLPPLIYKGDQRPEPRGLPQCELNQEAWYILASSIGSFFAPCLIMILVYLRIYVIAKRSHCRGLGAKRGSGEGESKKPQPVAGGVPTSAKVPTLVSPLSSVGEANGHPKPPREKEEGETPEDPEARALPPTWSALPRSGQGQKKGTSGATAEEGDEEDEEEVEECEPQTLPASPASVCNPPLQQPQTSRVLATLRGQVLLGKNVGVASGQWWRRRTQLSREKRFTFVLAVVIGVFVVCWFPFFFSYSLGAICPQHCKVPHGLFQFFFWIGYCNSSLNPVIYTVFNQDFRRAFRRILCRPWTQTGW
T1 sequence (P22909 whole entry): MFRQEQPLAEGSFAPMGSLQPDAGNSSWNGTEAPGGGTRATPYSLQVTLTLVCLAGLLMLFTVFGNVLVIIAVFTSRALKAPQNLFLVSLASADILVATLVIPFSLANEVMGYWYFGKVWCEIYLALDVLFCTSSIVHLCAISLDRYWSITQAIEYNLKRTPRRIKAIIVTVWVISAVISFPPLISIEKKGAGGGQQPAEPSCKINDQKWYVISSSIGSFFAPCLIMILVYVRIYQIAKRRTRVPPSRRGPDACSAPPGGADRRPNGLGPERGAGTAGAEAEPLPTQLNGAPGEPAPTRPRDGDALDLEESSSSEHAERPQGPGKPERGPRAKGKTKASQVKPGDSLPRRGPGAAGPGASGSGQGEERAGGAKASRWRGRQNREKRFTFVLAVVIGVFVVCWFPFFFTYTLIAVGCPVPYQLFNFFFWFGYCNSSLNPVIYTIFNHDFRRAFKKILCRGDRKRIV
Put plainly: Displacement of [3H]rauwolscine from Alpha-2 adrenergic receptor of rat cortical membranes. Background: Displacement assays read how much labelled ligand stays bound in the presence of the test substance.

In assay [2] the target is T2, D(1A) dopamine receptor (Rattus norvegicus, UniProt P18901). The assay is described as follows: Inhibition of specific binding of [3H]-SCH- 23390 to Dopamine receptor D1 in rat striatal membranes; NA= Not active up to a concentration of 5 uM. The method in brief: (§1)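 Competition radioligand binding in rat striatal membranes: D2 sites labelled with [3H]spiroperidol and D1 sites with [3H]SCH-23390. Inhibition of specific binding was measured. Three experiments, each in duplicate. Compounds were tested up to 5 μM, and those without binding at that level were scored not active.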
T2 sequence (P18901 whole entry): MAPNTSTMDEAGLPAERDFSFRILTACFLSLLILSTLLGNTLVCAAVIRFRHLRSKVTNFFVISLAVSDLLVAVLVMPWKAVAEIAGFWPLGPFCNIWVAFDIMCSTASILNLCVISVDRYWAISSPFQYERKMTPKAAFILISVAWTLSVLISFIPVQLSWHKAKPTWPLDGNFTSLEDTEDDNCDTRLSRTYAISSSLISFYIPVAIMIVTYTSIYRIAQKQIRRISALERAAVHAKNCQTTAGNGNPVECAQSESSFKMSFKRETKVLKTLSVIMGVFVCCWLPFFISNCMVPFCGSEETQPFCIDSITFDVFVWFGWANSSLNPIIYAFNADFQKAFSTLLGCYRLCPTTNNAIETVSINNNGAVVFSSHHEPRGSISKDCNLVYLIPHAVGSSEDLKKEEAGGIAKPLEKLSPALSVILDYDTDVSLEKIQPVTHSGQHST

Assay [3] addresses T3, D(2) dopamine receptor (Rattus norvegicus, UniProt P61169). Put plainly: Displacement of [3H]spiroperidol from Dopamine receptor D2 of rat striatal membranes. The procedure, abridged:
as §1

Assay [4] addresses T4, Adrenergic receptor alpha-1 (Rattus norvegicus, UniProt P15823+P23944+P43140).
T4 sequence (P15823 whole entry): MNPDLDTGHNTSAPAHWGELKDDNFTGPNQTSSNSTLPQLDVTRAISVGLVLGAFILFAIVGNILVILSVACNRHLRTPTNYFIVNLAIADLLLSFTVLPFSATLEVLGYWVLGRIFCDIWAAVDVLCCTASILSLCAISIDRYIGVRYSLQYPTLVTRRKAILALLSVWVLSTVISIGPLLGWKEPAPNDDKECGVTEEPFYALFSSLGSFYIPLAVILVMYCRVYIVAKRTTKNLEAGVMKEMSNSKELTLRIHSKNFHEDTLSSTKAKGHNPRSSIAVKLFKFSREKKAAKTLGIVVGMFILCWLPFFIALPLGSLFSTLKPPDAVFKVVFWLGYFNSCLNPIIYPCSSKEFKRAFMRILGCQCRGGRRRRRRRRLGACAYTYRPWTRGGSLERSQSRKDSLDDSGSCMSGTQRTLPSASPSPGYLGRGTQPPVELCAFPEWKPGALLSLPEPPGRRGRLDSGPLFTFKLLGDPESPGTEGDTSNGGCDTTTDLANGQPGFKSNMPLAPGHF
T4 sequence (P23944 whole entry): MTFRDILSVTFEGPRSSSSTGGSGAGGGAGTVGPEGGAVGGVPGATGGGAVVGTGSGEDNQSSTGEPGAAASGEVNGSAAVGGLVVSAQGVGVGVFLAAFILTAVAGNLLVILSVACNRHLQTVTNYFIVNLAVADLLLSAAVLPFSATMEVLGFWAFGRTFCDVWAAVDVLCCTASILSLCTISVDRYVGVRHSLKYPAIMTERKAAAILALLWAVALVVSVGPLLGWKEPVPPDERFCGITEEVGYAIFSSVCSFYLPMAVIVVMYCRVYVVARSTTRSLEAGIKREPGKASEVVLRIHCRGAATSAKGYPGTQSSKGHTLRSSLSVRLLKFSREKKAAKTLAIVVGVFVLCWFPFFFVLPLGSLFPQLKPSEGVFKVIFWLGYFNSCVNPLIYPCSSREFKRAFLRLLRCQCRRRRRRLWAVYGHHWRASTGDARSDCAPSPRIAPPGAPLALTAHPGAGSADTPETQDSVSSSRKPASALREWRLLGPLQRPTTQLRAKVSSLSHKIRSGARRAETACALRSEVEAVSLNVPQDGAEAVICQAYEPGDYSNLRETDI
T4 sequence (P43140 whole entry): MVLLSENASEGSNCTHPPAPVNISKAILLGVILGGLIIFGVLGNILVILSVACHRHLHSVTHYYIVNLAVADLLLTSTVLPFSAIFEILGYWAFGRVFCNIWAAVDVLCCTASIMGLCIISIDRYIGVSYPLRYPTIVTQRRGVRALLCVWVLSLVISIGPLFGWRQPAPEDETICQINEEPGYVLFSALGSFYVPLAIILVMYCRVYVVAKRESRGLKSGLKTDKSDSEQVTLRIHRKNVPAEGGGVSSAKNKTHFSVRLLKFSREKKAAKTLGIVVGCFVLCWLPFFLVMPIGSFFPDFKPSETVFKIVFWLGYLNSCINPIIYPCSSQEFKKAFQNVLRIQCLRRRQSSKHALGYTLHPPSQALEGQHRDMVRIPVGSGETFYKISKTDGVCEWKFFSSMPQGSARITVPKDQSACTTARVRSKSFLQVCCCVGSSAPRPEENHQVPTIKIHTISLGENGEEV
The assay is described as follows: Displacement of [3H]prazosin from Alpha-1 adrenergic receptor of rat cortical membranes.

Assay [5] concerns the target T2, D(1A) dopamine receptor. The assay is described as follows: Displacement of [3H]-SCH- 23390 from Dopamine receptor D1 of rat striatal membranes. The method in brief:
as §1

Assay [6] has as its target T3, D(2) dopamine receptor. Put plainly: Inhibition of specific binding of [3H]spiroperidol to Dopamine receptor D2 in rat striatal membranes. The procedure, abridged:
as §1

The target of assay [7] is T1, Adrenergic receptor alpha-2. The assay is described as follows: Inhibition of specific binding of [3H]rauwolscine to Alpha-2 adrenergic receptor in rat cortical membranes.
Assay [8] deals with T2, D(1A) dopamine receptor. The assay is described as follows: Inhibition of specific binding of [3H]-SCH- 23390 to Dopamine receptor D1 in rat striatal membranes; Not active up to a concentration of 5 uM. The procedure, abridged: as §1

Molecules are shown by their SMILES.

T3 sequence (P61169 whole entry): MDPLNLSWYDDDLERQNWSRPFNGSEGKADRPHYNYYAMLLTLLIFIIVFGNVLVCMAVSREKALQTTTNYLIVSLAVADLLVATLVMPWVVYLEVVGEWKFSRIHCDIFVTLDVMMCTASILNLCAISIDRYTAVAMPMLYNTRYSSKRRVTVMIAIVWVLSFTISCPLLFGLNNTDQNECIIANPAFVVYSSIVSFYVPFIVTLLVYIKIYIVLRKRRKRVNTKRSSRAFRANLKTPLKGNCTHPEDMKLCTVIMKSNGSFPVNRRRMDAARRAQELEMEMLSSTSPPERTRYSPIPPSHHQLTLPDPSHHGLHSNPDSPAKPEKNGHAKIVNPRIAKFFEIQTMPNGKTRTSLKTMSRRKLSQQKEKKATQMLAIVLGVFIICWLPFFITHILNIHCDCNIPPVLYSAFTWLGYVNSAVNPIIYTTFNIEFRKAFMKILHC

On to `C#CCN1CCC[C@@H]2c3ccccc3CC[C@H]21`, for which the IC50 (as a rule, the concentration that inhibits the measured activity by half) is reported as 160 nM in assay [1], “Not Active” on D(1A) dopamine receptor [2] and “Not Active” at D(2) dopamine receptor [3].
On to `Oc1cccc2c1CC1CCCN(C/C=C/I)C1C2` (stereo not given), for which the IC50 in assay [4] came to 54 nM; in assay [1], 0.5 nM; on D(1A) dopamine receptor [5], 120 nM; on D(2) dopamine receptor [6] it was 490 nM.
With `C#CCN1CCCC2Cc3c(cccc3OC)CC21` (stereo not given), the IC50 is given as 1850 nM in assay [4], 197 nM in assay [1], “Not Active” at D(1A) dopamine receptor [2] and “Not Active” at D(2) dopamine receptor [3].
Consider `COc1cccc2c1CC1CCCNC1C2` (stereo not given), for which the IC50 in assay [4] is 2200 nM; in assay [1], 67.5 nM; on D(1A) dopamine receptor [2], “Not Active”; at D(2) dopamine receptor [3], “Not Active”.
As to `Oc1cccc2c1CC[C@@H]1[C@@H]2CCCN1C/C=C/I`, the IC50 was 225 nM in assay [4], 47 nM in assay [7], 1130 nM at D(1A) dopamine receptor [5] and “Not Active” at D(2) dopamine receptor [3].
Turning to `c1ccc2c(c1)CC1CCCNC1C2` (stereo not given), the results for the IC50 (in assay [7]; at D(1A) dopamine receptor [8]; on D(2) dopamine receptor [3]) were 130 nM, “Not Active” and “Not Active”, respectively.
As to `C#CCN1CCCC2Cc3ccccc3CC21` (stereo not given), the IC50 in assay [4] was 1300 nM; in assay [1], 142 nM; at D(1A) dopamine receptor [8], “Not Active”; on D(2) dopamine receptor [3], “Not Active”.
For the compound `C#CCN1CCCC2Cc3c(O)cccc3CC21` (stereo not given), the IC50 in assay [4] worked out at 209 nM; in assay [1], 251 nM; on D(1A) dopamine receptor [5], 700 nM; on D(2) dopamine receptor [6], 5110 nM.
On to `I/C=C/CN1CCCC2Cc3ccccc3CC21` (stereo not given), for which the IC50 is 274 nM in assay [4], 33 nM in assay [1], 220 nM at D(1A) dopamine receptor [5] and “Not Active” on D(2) dopamine receptor [3].
Take `c1ccc2c(c1)CC[C@H]1NCCC[C@H]21`: the half-inhibitory concentration (IC50) is 154 nM in assay [1], “Not Active” on D(1A) dopamine receptor [2] and “Not Active” on D(2) dopamine receptor [3].
As for `COc1cccc2c1CC[C@H]1NCCC[C@H]21`, the IC50 in assay [7] is given as 55 nM; at D(1A) dopamine receptor [2], “Not Active”; on D(2) dopamine receptor [3], “Not Active”.
On to `C#CCN1CCC[C@@H]2c3cccc(O)c3CC[C@H]21`, for which the IC50 in assay [7] is 49 nM; on D(1A) dopamine receptor [8], “Not Active”; on D(2) dopamine receptor [3] it was “Not Active”.
Take `NC1CCc2cc(O)c(O)cc2C1` (stereo not given): the IC50 on D(2) dopamine receptor [6] came to 700 nM.
`I/C=C/CN1CCC[C@@H]2c3ccccc3CC[C@H]21`: the IC50 in assay [4] was 253 nM; in assay [7], 128 nM; at D(1A) dopamine receptor [5] it was 1900 nM; at D(2) dopamine receptor [3], “Not Active”.
As to `COc1cccc2c1CC1CCCN(C/C=C/I)C1C2` (stereo not given), the IC50 in assay [4] is 43 nM; in assay [1], 226 nM; on D(1A) dopamine receptor [5], 80 nM; on D(2) dopamine receptor [3], “Not Active”.
Regarding `C#CCN1CCC[C@@H]2c3cccc(OC)c3CC[C@H]21`, the IC50 in assay [4] is 497 nM; in assay [7], 196 nM; on D(1A) dopamine receptor [2], “Not Active”; at D(2) dopamine receptor [3], “Not Active”.
As for `COc1cccc2c1CC[C@@H]1[C@@H]2CCCN1C/C=C/I`, the IC50 was 508 nM in assay [4], 18 nM in assay [7], 270 nM at D(1A) dopamine receptor [5] and “Not Active” at D(2) dopamine receptor [3].

For the origin of these results see ChEMBL document CHEMBL1131611, “N-(Iodopropenyl)-octahydrobenzo[f]- and -[g]quinolines: synthesis and adrenergic and dopaminergic activity studies” (J Med Chem, 1998).
